Tests used:
Assay type in all cases: functional
[1] = system: A549; experiment: Antiproliferative activity against human A549 cells by sulforhodamine B assay
Method in brief: (§1)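 Cells in RPMI 1640 (25 mM HEPES, 2 mM L-glutamine, 10% heat-inactivated FBS, antibiotics) at 37 °C, 5% CO2. Seeded at 3–5 × 10³/well with graded concentrations, paclitaxel as assay control, for 72 h. TCA-fixed, stained with 0.04% SRB, dye dissolved in 10 mM Tris, A515 read. GI50 is the concentration halving absorbance versus untreated cells; three or more experiments.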

[2] = system: DU-145; experiment: Antiproliferative activity against human DU145 cells by sulforhodamine B assay; method in brief: as §1
[3] = Selectivity ratio of GI50 for human KB cells to GI50 for multidrug-resistant P-gp expressing human KBVIN cells
Method in brief: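 Ratio of GI50 in parental KB to GI50 in P-gp-overexpressing KB-VIN. […] KB-VIN cells were grown 7–10 days without vincristine before the assay.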

[4] = Antiproliferative activity against multidrug-resistant P-gp expressing human KBVIN cells by sulforhodamine B assay
Method in brief: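 Vincristine-resistant KB subline kept in 100 nM vincristine, then grown 7–10 days without it before testing. RPMI 1640 with 10% FBS, 37 °C, 5% CO2. 3–5 × 10³ cells/well exposed 72 h to a concentration series, paclitaxel as assay control. SRB staining after TCA fixation, A515 read. GI50 is the 50% absorbance reduction versus untreated cells; three or more experiments.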

[5] = system: KB; experiment: Antiproliferative activity against human KB cells by sulforhodamine B assay; method in brief: as §1

Row | Structure (SMILES) | GI50 [1] [µM] | GI50 [2] [µM] | RatioGI50 [3] | GI50 [4] [µM] | GI50 [5] [µM]
1 | C=C1[C@@H](OC(C)=O)[C@]23C[C@@H]1[C@@H](OC(C)=O)C[C@H]2[C@@]12C4C3C[C@@H]1[C@@](C)(CC[C@H]2OC(C)=O)CN4CC | > 20 | > 20 | >20 | > 20 | > 20
2 | C=C1[C@@H](O)[C@]23C[C@@H]1[C@@H](OC(=O)c1ccc(OC)c(OC)c1)C[C@H]2[C@@]12C4C3C[C@@H]1[C@@](C)(CC[C@H]2O)CN4CC | > 20 | > 20 | >20 | > 20 | > 20
3 | CCN1C[C@]2(C)CC[C@H](O)[C@@]34C5C[C@@H]6[C@@H](OC)C[C@@](O)(C5[C@H]6O)[C@@H](CC23)C14 (stereo not given in full) [KARACOLINE] | > 20 | > 20 | >20 | > 20 | > 20
4 | C=C1[C@H]2C[C@@]3([C@@H]1OC(C)=O)[C@@H](C[C@@H]2O)[C@@]12C4[C@@H]3C[C@@H]1[C@@](C)(CC[C@@H]2O)CN4CC | > 20 | > 20 | >20 | > 20 | > 20
5 | C=C1[C@H]2C[C@@H]3C4N5C[C@]6(C)CCC[C@@]47[C@@H]6[C@@H]5C[C@]3([C@@H]1O)[C@H]7[C@H]2OC(=O)c1ccc(OC)cc1 | > 20 | > 20 | >20 | > 20 | > 20
6 | C=C1[C@H]2C[C@@H]3C4N5C[C@]6(C)CCC[C@@]47[C@@H]6[C@@H]5C[C@]3([C@@H]1OC(=O)c1ccccc1)[C@H]7[C@H]2OC(=O)c1ccccc1 | 8.4 | 9.3 | 0.8 | 7.5 | 6
7 | CCN1C[C@]2(C)CC[C@H](OC)[C@@]34[C@@H]5C[C@H]6[C@H](OC)[C@@H]5[C@@]5(C[C@@H]6OC)OCO[C@@]5([C@@H](OC(=O)c5cccc(C(F)(F)F)c5)[C@H]23)[C@@H]14 | 10 | 10 | 10 | 10 | 10
8 | C=C1[C@H]2C[C@@H]3C4N5C[C@]6(C)CCC[C@@]47[C@@H]6[C@@H]5C[C@]3([C@@H]1O)[C@H]7[C@H]2OC(=O)c1ccc(C(F)(F)F)cc1 | 10 | 10 | 10 | 10 | 10
9 | C=C1[C@H]2C[C@@H]3C4N5C[C@]6(C)CCC[C@@]47[C@@H]6[C@@H]5C[C@]3([C@@H]1OC(=O)c1ccc([N+](=O)[O-])cc1)[C@H]7[C@H]2O | > 20 | > 20 | >20 | > 20 | > 20
10 | C=C1[C@H]2C[C@@H]3C4N5C[C@]6(C)CCC[C@@]47[C@@H]6[C@@H]5C[C@]3([C@@H]1O)[C@H]7[C@H]2OC(=O)c1cccc(C(F)(F)F)c1 | > 20 | > 20 | >20 | > 20 | > 20
11 | C=C1[C@H]2C[C@@H]3C4N5C[C@]6(C)CCC[C@@]47[C@@H]6[C@@]5(O)C[C@]3([C@@H]1OC(=O)c1ccccc1)[C@H]7[C@H]2OC(=O)c1ccccc1 | 8.8 | 7.6 | 0.82 | 6.3 | 5.2
12 | C=C1[C@@H](O)[C@]23C[C@@H]1[C@@H](OC(=O)c1ccccc1)C[C@H]2[C@@]12C4C3C[C@@H]1[C@@](C)(CC[C@H]2O)CN4CC | > 20 | > 20 | >20 | > 20 | > 20
13 | CCN1C[C@]2(C)CC[C@H](OC)[C@@]34[C@@H]5C[C@H]6[C@H](O)[C@@H]5[C@@]5(C[C@@H]6OC)OCO[C@@]5(C(=O)[C@H]23)[C@@H]14 [YUNNADELPHININE] | > 20 | > 20 | >20 | > 20 | > 20
14 | C=C1[C@H]2C[C@@]3([C@@H]1OC(C)=O)[C@@H](C[C@@H]2OC(=O)c1ccccc1)[C@@]12C4[C@@H]3C[C@@H]1[C@@](C)(CC[C@@H]2O)CN4CC | > 20 | > 20 | >20 | > 20 | > 20
15 | C=C1[C@H]2C[C@@H]3C4N5C[C@]6(C)CCC[C@@]47[C@@H]6[C@@]5(O)C[C@]3([C@@H]1O)[C@H]7[C@H]2OC(=O)c1ccc(C(F)(F)F)cc1 | 10 | 10 | 10 | 10 | 10
16 | CCN1C[C@]2(COC)CC[C@H](OC(=O)c3ccc(C(F)(F)F)cc3)[C@]34C1[C@@](O)([C@@H](OC)[C@H]23)[C@@]1(O)C[C@H](OC)[C@H]2C[C@@H]4[C@@H]1[C@H]2O | > 20 | > 20 | >20 | > 20 | > 20
17 | C=C1[C@H]2C[C@H]3C4N5C[C@]6(C)CCC[C@]47[C@H]([C@H]2OC(=O)c2ccccc2)C3(C[C@]5(OC(=O)c2ccccc2)[C@H]67)[C@@H]1O | 10 | 10 | 10 | 10 | 10
18 | C=C1[C@H]2C[C@H]3C4N5C[C@]6(C)CCC[C@]47[C@H]([C@H]2OC(=O)/C=C/c2ccccc2)C3(C[C@]5(O)[C@H]67)[C@@H]1O | 8.4 | 6.5 | 1.1 | 6.4 | 7
19 | CCN1C[C@@]2(COC)[C@H]3[C@@H](OC)C=C4[C@H]5[C@@H](OC(=O)c6ccc(OC)cc6)[C@](O)(C[C@H]5[C@@]35C1O[C@@H]2C[C@@H]5OC)[C@@H](OC)[C@@H]4O | > 20 | > 20 | >20 | > 20 | > 20
20 | C=C1[C@H]2C[C@@]3([C@@H]1OC(=O)c1ccccc1)[C@@H](C[C@@H]2OC(=O)c1ccccc1)[C@@]12C4[C@@H]3C[C@@H]1[C@@](C)(CC[C@@H]2OC(=O)c1ccccc1)CN4CC | > 20 | > 20 | >20 | > 20 | > 20
21 | CC(=O)O[C@H]1C(=O)[C@@]2(C)[C@H]([C@H](OC(=O)c3ccccc3)[C@]3(O)C[C@H](OC(=O)[C@H](O)[C@@H](NC(=O)c4ccccc4)c4ccccc4)C(C)=C1C3(C)C)[C@]1(OC(C)=O)CO[C@@H]1C[C@@H]2O [PACLITAXEL] | 0.0071 | 0.0057 | 0.0067 | 0.95 | 0.0064
22 | C=C1[C@H]2C[C@H]3C4N5C[C@]6(C)CCC[C@]47[C@H]([C@H]2O)C3(C[C@]5(OC(=O)c2ccc(OC)cc2)[C@H]67)[C@@H]1O | > 20 | > 20 | >20 | > 20 | > 20
23 | C=C1[C@H]2C[C@@H]3C4N5C[C@]6(C)CCC[C@@]47[C@@H]6[C@@H]5C[C@]3([C@@H]1O)[C@H]7[C@H]2OC(=O)c1cccnc1 | > 20 | > 20 | >20 | > 20 | > 20
